tolC growth inh – growth inhibitors of E. coli tolC mutant, primary screen, strain BW25113 ΔtolC::kan, 384-well. OD615. growth inhibition, % at 10 µM (by protocol). 65,000 tested, 2.2% active. AID 573, 2007;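 active = growth inhibition at or above a cutoff equal to the mean over every tested compound plus 3 SD, cut at about 60% in these data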;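 note: growth measured after 20 h incubation at 37 °C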
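Doses: one dose of 10 µM final / Material: E. coli BW25113 ΔtolC::kan, tolC deletion mutant strain / Buffer or medium: LB with kanamycin 50 µg/mL / Evaluation: percent growth inhibition / Detection: optical density read at 615 nm / Incubation: 37 °C, 20 h exposure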
PostGolgi ctrl – growth inhibition of yeast control strain, primary screen, counter-screen for post-Golgi transport modulator project; 98,000 tested, 5% active; inhibition, % at 10 µM; efflux-deficient yeast background strain, growth absorbance A615, 16 h; AID 738, 2007
Cav32 inh – Cav3.2 calcium influx blockers – cell-based, Fluo-4 calcium fluorescence, FDSS, MLSMR library, primary screen. 100,000 tested, 4% active. AID 449739, 2010. Cav3.2-expressing cells; hits give low values. B-score at 10 µM;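 active = single-dose well whose peak fluorescence ratio is a statistical outlier from its plate by either plate-standardised score or position-corrected B-score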
PostGolgi yeast – phenotypic screen on post-Golgi transport, primary screen; post-Golgi transport phenotypic cell assay; inhibition, % at 10 µM; 98,000 tested, 0.9% active; AID 739, 2007;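 note: yeast cells grown in 1536-well plates; yeast grown about 18 h at 30C before absorbance read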
PTK2B oligo ant – antagonists of Pyk2 self-association, primary screen, Q293 cells, FERM NanoBiT luminescence, HTS; z-score (the deposit names both 25 µM and 10 µM); hits give low values; 99,000 tested, 0.83% active;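 active = Z-score of -3 or lower, scaled per plate to the spread of control and sample wells; inactive = z-score above -3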;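 note: negative z-score means lost luminescence so less FERM oligomerization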
Target sequence (Q14289 whole entry, looked up): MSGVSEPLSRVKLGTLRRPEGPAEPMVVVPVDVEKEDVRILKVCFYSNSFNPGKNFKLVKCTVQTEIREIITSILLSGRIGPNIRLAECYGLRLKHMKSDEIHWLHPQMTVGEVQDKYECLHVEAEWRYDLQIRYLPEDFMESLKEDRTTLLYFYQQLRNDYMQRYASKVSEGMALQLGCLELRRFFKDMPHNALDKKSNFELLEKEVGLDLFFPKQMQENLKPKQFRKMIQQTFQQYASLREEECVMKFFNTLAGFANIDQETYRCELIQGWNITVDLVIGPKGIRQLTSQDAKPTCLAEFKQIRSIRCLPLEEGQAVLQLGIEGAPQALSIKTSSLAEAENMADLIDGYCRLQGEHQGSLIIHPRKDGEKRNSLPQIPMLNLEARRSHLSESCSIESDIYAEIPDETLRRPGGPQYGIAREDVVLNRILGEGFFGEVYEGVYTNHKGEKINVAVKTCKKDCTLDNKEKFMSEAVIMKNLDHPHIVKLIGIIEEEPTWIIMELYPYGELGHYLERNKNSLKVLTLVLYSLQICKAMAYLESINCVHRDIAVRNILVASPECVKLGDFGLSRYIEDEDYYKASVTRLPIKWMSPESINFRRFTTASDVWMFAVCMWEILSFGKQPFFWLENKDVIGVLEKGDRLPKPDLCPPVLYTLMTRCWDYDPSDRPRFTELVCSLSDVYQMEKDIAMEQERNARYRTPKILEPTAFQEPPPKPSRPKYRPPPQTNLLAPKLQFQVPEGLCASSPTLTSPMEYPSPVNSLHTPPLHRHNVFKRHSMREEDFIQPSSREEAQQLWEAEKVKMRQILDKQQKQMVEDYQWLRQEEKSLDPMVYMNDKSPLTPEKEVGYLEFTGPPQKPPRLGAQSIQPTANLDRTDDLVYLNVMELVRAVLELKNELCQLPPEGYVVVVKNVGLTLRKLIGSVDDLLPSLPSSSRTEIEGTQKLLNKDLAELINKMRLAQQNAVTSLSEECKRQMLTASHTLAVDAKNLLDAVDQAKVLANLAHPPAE
Ecoli WT expand – growth inhibitors of wild-type E. coli, primary screen, strain BW25113, expanded library, OD600; OD600 absorbance; growth inhibition, % at 100 µM; 98,000 tested, 0.15% active; AID 710, 2007;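 active = growth inhibition above about 50% at one test dose, limit read from the data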;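 note: growth measured after 20 h incubation at 37 °C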
A number is an active result. Only some compounds are listed: those with a hit (about 8.7% of all), similar ones and a draw of the others. Cut-off read from the data, not from the text of the source, unless noted: active = inhibition above about 30%; inactive = the rest.

Results for Cc1cc(N2C(=O)C3CC=CC(C)C3C2=O)no1 (configuration not stated) ?
Cav32 inh: inactive; PTK2B oligo ant: inactive

How did COc1cc(-c2cc(=O)c3c(O)c(OC)c(OC)c(O)c3o2)ccc1O do in these assays?
Cav32 inh: inactive

How did Cc1nc2sc(C(c3ccc(F)cc3)N3CCN(C(=O)c4ccco4)CC3)c(O)n2n1 (configuration not stated) do in these assays?
tolC growth inh: inactive

How did COc1ccc(N(C(=O)c2ccco2)C(C(=O)NC2CCCC2)c2ccc(N(C)C)cc2)cc1 (configuration not stated) do in these assays?
tolC growth inh: inactive; PostGolgi ctrl: inactive; Cav32 inh: -3.51; PostGolgi yeast: inactive; PTK2B oligo ant: inactive; Ecoli WT expand: inactive

Results for CC(C)(C)c1ccc(Cn2nnc3c(=O)[nH]c(C4CCCN(C(=O)Cc5cccs5)C4)nc32)cc1 (configuration not stated) ?
tolC growth inh: 87.7; PostGolgi ctrl: inactive; Cav32 inh: inactive; PostGolgi yeast: inactive; PTK2B oligo ant: inactive; Ecoli WT expand: inactive

What do the screens show for `CCCCOc1ccc(Br)cc1/C(C)=N/NC1=NCCN1`?
Cav32 inh: -6.7; PTK2B oligo ant: inactive

How did CN(C)S(=O)(=O)N(CC(=O)Nc1ccccc1C(F)(F)F)c1ccccc1 do in these assays?
tolC growth inh: inactive; PostGolgi ctrl: inactive; Cav32 inh: inactive; PostGolgi yeast: inactive; Ecoli WT expand: inactive

How did Cc1nn(-c2ccccc2)c2sc(C(=O)N(CC(=O)NC(C)(C)C)Cc3ccco3)cc12 do in these assays?
tolC growth inh: 74.9; PostGolgi ctrl: inactive; Cav32 inh: inactive; PostGolgi yeast: inactive; PTK2B oligo ant: inactive; Ecoli WT expand: inactive

Results for C=CCn1c(SCC(=O)NCc2ccc3c(c2)OCO3)nnc1C1COc2ccccc2O1 (configuration not stated) ?
tolC growth inh: inactive; PostGolgi ctrl: inactive; Cav32 inh: inactive; PostGolgi yeast: inactive; PTK2B oligo ant: inactive; Ecoli WT expand: inactive

How did COc1cc2c(cc1OC)CN(C(=O)CCCN1C(=O)c3ccccc3C1=O)CC2 do in these assays?
tolC growth inh: inactive; PostGolgi ctrl: inactive; Cav32 inh: inactive; PostGolgi yeast: inactive; PTK2B oligo ant: inactive; Ecoli WT expand: inactive

How did Cc1sc2ncnc(SCC(=O)N3CCC(c4noc5ccc(F)cc45)CC3)c2c1C do in these assays?
PostGolgi ctrl: 91; PostGolgi yeast: 83; PTK2B oligo ant: inactive; Ecoli WT expand: inactive

How did CN(C)CCCN1C(=O)C(O)=C(C(=O)c2cccs2)C1c1ccccn1 (configuration not stated) do in these assays?
tolC growth inh: inactive

How did Cc1ccc(OCC(=O)N2CCC(N3CCCCCC3)CC2)cc1 do in these assays?
tolC growth inh: inactive; PostGolgi ctrl: 35; Cav32 inh: inactive; PostGolgi yeast: inactive; PTK2B oligo ant: inactive; Ecoli WT expand: inactive

What do the screens show for `COc1ccc(S(=O)(=O)Nc2ccc(S(=O)(=O)N3CCCCC3)cc2)cc1`?
tolC growth inh: 74; PostGolgi ctrl: inactive; Cav32 inh: -6.6; PostGolgi yeast: inactive; PTK2B oligo ant: inactive; Ecoli WT expand: inactive

Results for CC(=O)Nc1ccc(S(=O)(=O)N2CCCN(S(=O)(=O)c3ccc(NC(C)=O)cc3)CC2)cc1 ?
tolC growth inh: inactive; PostGolgi ctrl: inactive; PostGolgi yeast: inactive; PTK2B oligo ant: inactive; Ecoli WT expand: inactive

Results for O=C1CC(N2CCN(c3ccccn3)CC2)C(=O)N1CC(c1ccccc1)c1ccccc1 (configuration not stated) ?
Cav32 inh: -6.29; PTK2B oligo ant: inactive

What do the screens show for `Cc1cccc(N2CCN(C(=O)c3cc4c(=O)n(C)c5ccccc5c4n3C)CC2)c1C`?
tolC growth inh: inactive; PostGolgi ctrl: 39.5; Cav32 inh: inactive; PostGolgi yeast: inactive; Ecoli WT expand: inactive

Results for O=C1COc2ccc(C(=O)CSc3nnc(Cc4cccs4)n3-c3ccc(Cl)cc3)cc2N1 ?
PostGolgi ctrl: inactive; Cav32 inh: -3.9; PostGolgi yeast: inactive; PTK2B oligo ant: inactive; Ecoli WT expand: inactive

Results for CC(C(=O)NC1CCCC1)N(C(=O)CS(=O)CC(=O)Nc1ccc(F)cc1)c1ccc2c(c1)OCCO2 (configuration not stated) ?
PostGolgi ctrl: inactive; Cav32 inh: inactive; PostGolgi yeast: inactive; PTK2B oligo ant: inactive; Ecoli WT expand: inactive

What do the screens show for `O=C(Nc1ccc2c(c1)OCCO2)C1CCCN(S(=O)(=O)c2cccnc2)C1` (configuration not stated)?
tolC growth inh: inactive; PostGolgi ctrl: inactive; Cav32 inh: inactive; PostGolgi yeast: inactive; Ecoli WT expand: inactive

From PubChem
